Screening data deposited in PubChem by The Scripps Research Institute Molecular Screening Center.
CHRM4 PAM = human M4 muscarinic receptor positive allosteric modulators, primary screen, CHO-K1 cells, Fluo-8 calcium fluorescence; Muscarinic acetylcholine receptor M4 (Homo sapiens), P08173; CHO-K1 hM4/Gqi5, ACh EC20; 0% = ACh EC20, 100% = maximal ACh; activation, % at 3 µM; hit rate 0.4% among 360,000; AID 624126, 2012;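 active = activation above its plate's cutoff, the mean activation of sample wells plus 3 SD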
CHRM4 agonist = human M4 muscarinic receptor agonists, primary screen, CHO-K1 cells, Fluo-8 calcium fluorescence | CHO-K1 hM4/Gqi5; vehicle 0%, full acetylcholine response 100% | activation, % at 3 µM | hit rate 0.14% among 360,000 | AID 624127, 2012;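 active = activation above the run mean over all test wells plus 3 SD, cut at about 32% in these data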;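 note: peak over basal fluorescence ratio per well then scaled between controls; 0% = DMSO wells and 100% = acetylcholine at EC100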
CHRM5 PAM = human M5 muscarinic receptor positive allosteric modulators, primary screen, CHO-K1 cells, Fluo-8 calcium fluorescence. Muscarinic acetylcholine receptor M5 (Homo sapiens), P08912. CHO-K1 hM5, ACh EC20 PAM; 0% = ACh EC20, 100% = ACh EC100. activation, % at 3 µM. hit rate 0.3% among 360,000. AID 624038, 2012;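 active = activation above the run cutoff, the mean activation of all test compounds plus 3 SD, cut at about 18% in these data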
Target sequence (P08912 whole entry, looked up): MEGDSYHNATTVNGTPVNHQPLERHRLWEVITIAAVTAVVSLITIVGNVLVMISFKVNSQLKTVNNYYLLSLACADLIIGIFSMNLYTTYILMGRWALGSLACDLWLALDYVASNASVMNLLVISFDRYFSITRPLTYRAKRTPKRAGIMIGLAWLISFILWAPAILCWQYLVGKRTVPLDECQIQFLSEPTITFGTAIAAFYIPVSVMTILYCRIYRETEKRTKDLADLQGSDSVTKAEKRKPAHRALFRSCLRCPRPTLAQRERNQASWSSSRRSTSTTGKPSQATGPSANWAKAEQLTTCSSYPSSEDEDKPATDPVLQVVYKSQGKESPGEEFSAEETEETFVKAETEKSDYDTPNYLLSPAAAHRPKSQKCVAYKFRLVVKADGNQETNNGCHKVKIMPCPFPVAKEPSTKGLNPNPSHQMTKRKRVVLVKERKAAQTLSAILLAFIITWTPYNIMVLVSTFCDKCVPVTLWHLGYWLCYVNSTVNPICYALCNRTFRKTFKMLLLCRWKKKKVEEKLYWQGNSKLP
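system = human M5 receptor in CHO-K1 cells | compound = one concentration, 3 µM final (nominal) | schedule = Post-acetylcholine fluorescence recording 140 s | signal = Fluo-8 calcium dye fluorescence, kinetic read | benchmarks = low control EC20 acetylcholine (0%), high control EC100 acetylcholine (100%) | repeats = singlicate, one well per test compound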
CHRM4 antagonist = human M4 muscarinic receptor antagonists, primary screen, CHO cells, Fluo-8 calcium fluorescence. Muscarinic acetylcholine receptor M4 (Homo sapiens), P08173. CHO-hM4 cells, ACh EC80. inhibition, % at 3 µM. hit rate 0.73% among 360,000. AID 624125, 2012;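 active = inhibition above its plate's cutoff, the mean inhibition of sample wells plus 3 SD, cut at about 27% in these data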;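 note: 0% = acetylcholine EC80 with DMSO and 100% = DMSO without agonist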
M5 ag = human M5 muscarinic receptor agonists, primary screen, CHO-K1 cells, Fluo-8 calcium fluorescence | hit rate 0.19% among 360,000 | Muscarinic acetylcholine receptor M5 (Homo sapiens), P08912 | activation, % at 3 µM | CHO-K1 hM5 cells; 0% DMSO wells, 100% maximal acetylcholine response;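 active = activation above the run's mean over test compounds plus 3 SD, cut at about 23% in these data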;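 note: signal is peak over basal fluorescence ratio across the kinetic read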
M5 antag = human M5 muscarinic receptor antagonists, primary screen, CHO cells, Fluo-8 calcium fluorescence | Muscarinic acetylcholine receptor M5 (Homo sapiens), P08912 | CHO-hM5 cells, ACh EC80 | inhibition, % at 3 µM | hit rate 0.59% among 360,000;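 active = inhibition above a per-plate cutoff, the mean of that plate's test compounds plus 3 SD, cut at about 27% in these data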;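 note: 0% = acetylcholine EC80 with DMSO and 100% = DMSO without agonist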
* marks the source's active call; other numbers are inactive results; ! = not active in a repeat. Most compounds without a hit are left out; they make up all but 1.8% or so of the library.

SMILES	CHRM4 PAM	CHRM4 agonist	CHRM5 PAM	CHRM4 antagonist	M5 ag	M5 antag
c1ccc(CCNc2ncnc3scc(C4COc5ccccc5O4)c23)cc1 (stereo not given)	-19	-1	-10	38*	-4	15
CCOCCCNc1ncnc2c1[nH]c1ccccc12	-7	14	-23	7	7	8
CSc1ccc(CCNC(=O)c2cc(C)nn2-c2ccccc2)cc1	-4	0	1	0	-1	3
Cc1cc(Oc2ccc(N)cn2)ccc1Cl	0	8	1	18	24*	31*
COC(=O)c1cc(NC(=O)Nc2cccc(Cl)c2)ccc1Cl	-13	20	-22	20	11	32*
Cc1cc(CN(C)C(=O)c2cc(COc3ccc4ncccc4c3)on2)on1	-24	12	-21	19	8	14
O=C(NCCO[N+](=O)[O-])c1cccnc1	-17	0	-19	74*	-1	38*
COC(=O)c1sccc1NC(=O)Nc1cc(C)cc(C)c1	-4	-2	-10	16	-6	29*
CCOC(=O)CSc1nnc(NC(=O)CCc2ccccc2)s1	21*	1	7	7	-4	-1
CC1CC(C)CN(c2ncc3c(n2)CC(c2ccc(Cl)cc2)CC3=O)C1 (stereo not given)	7	1	39*	6	6	-6
CCCCCCCCCCOC(=O)Cn1c(COc2ccc(OC)cc2)[n+](C)c2ccccc21	-13	1	-14	32*!	-7	28*!
NC(=O)C1(NC2CCCCC2)CCN(Cc2ccccc2)CC1	1	1	3	-1	-11	-3
CCOC(=O)C(C(=O)Nc1ccc(C)cc1)C1CCCCC1 (stereo not given)	45*	0	7	-2	-8	-1
CCCC1N2CC3([N+](=O)[O-])CN1CC([N+](=O)[O-])(C2)C3(C)C (stereo not given)	20*	1	0	-1	1	6
Cc1cnc(NC(=O)c2ccncc2)s1	2	0	9	-3	-3	1
COc1ccc(Cl)cc1NC(=O)CN(C)C(=O)c1cc(-c2ccncc2)nc2ccccc12	-14	33*	-25	13	3	27*
Cc1ccc(C(=O)N2CCN(c3ccc([N+](=O)[O-])c(NCc4ccco4)c3)CC2)cc1	31*	-2	-1	-17	-11	-10
CCOC(=O)C1=CCC2C(=O)N(C3CCCCC3)C(=O)C12 (stereo not given)	-2	1	0	-6	3	2
CN1CCC(=C2c3ccccc3Sc3ccccc32)CC1	-18	10	-19	99*	0	99*
COc1ccc2nc(-c3ccccc3)[nH]c(=O)c2c1	5	0	4	1	1	8
COc1ccc(C(=O)C2CCCN(C(=O)c3cccc(Cn4cccn4)c3)C2)cc1F (stereo not given)	1	6	-5	-7	0	21
CN1CCC=C(C(=O)N2c3ccccc3Sc3ccc(Cl)cc32)C1	-59	2	-32	86*	-22	99*
CC(C)Cn1c(NCCN(C)C)nc2c1c(=O)[nH]c(=O)n2C	6	0	-2	0	-1	4
CCCNC(=O)C1(C)CCCN(C(=O)Cc2ccc3ccccc3c2)C1 (stereo not given)	4	3	-1	-7	1	5
CCc1noc(N)c1C(=O)Nc1ccc(Cl)cc1	5	0	5	5	-3	-5
SMILES	CHRM4 PAM	CHRM4 agonist	CHRM5 PAM	CHRM4 antagonist	M5 ag	M5 antag
Cc1c(C)c2cc(Cl)c(O)c(CN3CCCC(C)C3)c2oc1=O (stereo not given)	-20	-1	1	28*	-7	0
N#Cc1c2c(c(-n3cnc4ccccc43)n3c1nc1ccccc13)CCC2	-1	0	47*	-10	-1	31*
NC(=S)NNc1ccnc2cc(Cl)ccc12	-6	0	1	7	1	12
CCc1ccc2c(c1)/C(=C/C(=O)c1cccs1)C(=O)N2	-19	5	7	23	25*	18
CCc1ccc2[nH]c(C(=O)Nc3ccc(C)c(F)c3)cc2c1	-4	2	-2	3	-2	18
Cc1c(Cl)cccc1NC(=S)N1CCCCCC1	5	0	12	-3	-2	-3
CC(C)(C)NC(=O)C(c1ccccc1)N(C(=O)CNC(=O)c1cccs1)c1cccnc1 (stereo not given)	7	1	7	-13	1	-8
NC(=O)C(c1ccccc1)C1CCCC1 (stereo not given)	5	1	-3	-1	-1	-11
Cc1ccc(NC(=S)NCc2cccnc2)cc1	16*	1	2	1	-3	-7
CCc1nnc(NC(=O)CCC(=O)NC2CCCC2)s1	-3	0	-6	-4	0	10
COC(=O)N/N=C/c1ccc([N+](=O)[O-])o1	30*	1	10	14	2	-13
O=C(CN1CCN(C(=O)CNC(=O)c2ccc3c(c2)OCO3)CC1)Nc1ccccc1Cl	-1	3	2	3	3	-6
c1ccc(-n2nnc3ccccc32)cc1	-15	-1	-19	81*	-2	25
CCCCCCCCCCCCN1[C@@H](CC(=O)OC)c2cc(F)cc(F)c2S1(=O)=O	26*	1	6	-4	1	1
Nc1cccc2cc(-c3ccccc3)oc12	25*	1	-3	-16	4	-3
COc1ccccc1/C=C/C=NC1C(=O)N(c2ccccc2)[N+](C)=C1C (stereo not given)	-6	6	-2	3	-5	7
Cc1cccc2sc(NC(=O)C3CCN(S(=O)(=O)c4cc([N+](=O)[O-])ccc4Cl)CC3)nc12	-24	11	-11	29*	4	20
